≈ marks a conversion by molar mass, not a printed value.
Assays:
[1] = tested on: Vero; assay: Cytotoxicity against african green monkey Vero cells; format: cell-based, Chlorocebus sabaeus
[2] = tested on: Mycobacterium tuberculosis; assay: Antitubercular activity against Mycobacterium tuberculosis H37Rv incubated at 37 degC for 7 days by microplate alamar blue assay; format: functional; conditions: for MIC: Mycobacterium tuberculosis, H37Rv, 168 h
Outline: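 Mtb H37Rv was grown in 7H9 broth with glycerol, Casitone, 10% OADC and 0.05% Tween 80 to OD600 0.4. Compounds were 2-fold serially diluted from DMSO stocks in 7H9, and wells were inoculated at 2 × 10⁵ CFU/mL. After 7 days at 37 °C, Alamar Blue was added and read after a further 24 h. MIC was the lowest concentration preventing the blue-to-pink change.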

[3] = tested on: Mycobacterium tuberculosis; assay: Antitubercular activity against Mycobacterium tuberculosis H37Rv incubated at 37 degC for 14 days in presence of 40% human serum by microplate alamar blue assay; format: functional; conditions: 336 h
Outline: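 This is the MABA run in 7H9 broth containing 40% human serum. Compounds were 2-fold serially diluted, and wells were inoculated with H37Rv at 2 × 10⁵ CFU/mL. Incubation was at 37 °C for 14 days, then Alamar Blue was added. MIC was the lowest concentration preventing the blue-to-pink colour change.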

[4] = Solubility in simulated gastric fluid at pH 1.5 by HPLC method; format: physicochemical
Outline: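 Compound at 200 μM final in 2% DMSO in simulated gastric fluid, shaken 24 h at room temperature; HPLC-photodiode array detection at 230 nm; duplicate means.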

[5] = Solubility in simulated intestinal fluid at pH 7.6 by HPLC method; format: physicochemical
Outline: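 Simulated intestinal fluid medium; each analogue 200 μM final in 2% DMSO, shaken 24 h at room temperature, then HPLC with photodiode array read at 230 nm; duplicate, means given.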

[6] = tested on: Mycobacterium tuberculosis; assay: Antitubercular activity against non-replicating Mycobacterium tuberculosis H37Rv incubated for 10 days by LORA method; format: functional; conditions: 240 h
Outline: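 H37Rv carrying pFCA-luxAB was adapted to low oxygen by gradual self-depletion in a sealed, slowly stirred flask. It was then exposed to compounds for 10 days under anaerobic conditions. Cultures recovered for 28 h in ambient oxygen before n-decanal substrate was added and luminescence read. MIC was the lowest concentration giving a 90% reduction in luminescence versus untreated controls.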

[7] = Efflux ratio in human Caco2 cells incubated for 1 hr at 37 degC by HPLC-MS/MS method; format: ADME, cell-based; conditions: Caco-2
[8] = Aqueous solubility in PBS buffer at pH 7.4 by HPLC method; format: physicochemical; conditions: PBS buffer, read-out: solubility
Outline: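 Compound at 200 μM final in 2% DMSO in PBS pH 7.4, shaken 24 h at room temperature; quantified by HPLC with photodiode array detection at 230 nm; duplicate, mean reported.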

[9] = Permeability across basolateral to apical side in human Caco2 cells incubated for 1 hr at 37 degC by HPLC-MS/MS method; format: ADME, cell-based; conditions: Caco-2
[10] = Permeability across apical to basolateral side in human Caco2 cells incubated for 1 hr at 37 degC by HPLC-MS/MS method; format: ADME, cell-based; conditions: Caco-2
Outline: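 TC7 (Caco-2 subclone) monolayer; 10 μM compound in 1% DMSO in HBSS-MES pH 6.5 on apical donor side, basolateral receiver pH 7.4; shaken 1 h at 37 °C; receiver sampled, HPLC-MS/MS; duplicate means.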

[11] = Metabolic stability in human liver microsomes assessed as parent compound remaining at 1 uM incubated for 1 hr by HPLC-MS/MS method; format: ADME, Microsome; conditions: read-out: Stability
Outline: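 Pooled mixed-gender human liver microsomes (0.3 mg/mL protein), 1 μM compound with NADP-regenerating system in phosphate buffer pH 7.4, 1 h at 37 °C; parent measured at start and end by HPLC-MS/MS; duplicate means.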

[12] = Protein binding in human plasma at 10 uM incubated for 8 hrs at 37 degC by equilibrium dialysis method; format: ADME, cell-free; conditions: read-out: PPB (converted)
Outline: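 Equilibrium dialysis: 10 μM compound in 1% DMSO in human plasma vs 0.05 M phosphate buffer pH 7.5 across 12–14 K cutoff membrane, at least 8 h at 37 °C; HPLC-photodiode detection at 230 nm; duplicate means.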

[13] = Chlorocebus sabaeus, Vero, read-out: IC50

Structure (SMILES) | MIC [2] [µg/mL] | IC50 [1, 13] [µg/mL] | MIC [3] [µg/mL] | MIC90 [6] [µg/mL] | MBC90 [2] [µg/mL] | also measured
O=C1c2ccc(N3CCCC3)cc2-n2c1nc1ccccc1c2=O | – | – | – | – | – | IC50 ([1]; vero): ND(Insoluble)
O=C1c2ccc(N3CCC(O)C3)cc2-n2c1nc1ccccc1c2=O (centres undefined) | 8 (≈ 24 µM) | 27 (≈ 81 µM) | 8 | – | – | –
O=C1c2ccc(N3CCC(O)CC3)cc2-n2c1nc1ccccc1c2=O | 16 (≈ 46.1 µM) | 31 (≈ 89.2 µM) | 16 | – | – | –
O=C1c2cc(OC(F)(F)F)ccc2-n2c1nc1ccccc1c2=O | 0.125 (≈ 0.376 µM) | > 50 | 0.5 | > 50 | – | solubility [4]: 1.5 µM (≈ 0.498 µg/mL); solubility [5]: 31.3 µM (≈ 10.4 µg/mL); efflux ratio at 1 h [7]: > 1; solubility [8]: 1 µM (≈ 0.332 µg/mL); Papp B→A at 1 h [9]: 5.8 ×10⁻⁶ cm/s; Papp A→B at 1 h [10]: 22 ×10⁻⁶ cm/s; remaining at 1 h, 1 µM [11]: 59%
CCOC(=O)c1ccc2c(c1)C(=O)c1nc3c(OC)cccc3c(=O)n1-2 | 0.125 (≈ 0.357 µM) | 16 (≈ 45.7 µM) | 4 | – | 1 (≈ 2.85 µM) | –
Cl.O=C1c2ccc(N3CCNCC3)cc2-n2c1nc1ccccc1c2=O | 8 | 16 | 8 | – | >16 | –
O=C1c2ccc(N3CCNCC3)cc2-n2c1nc1ccccc1c2=O | 0.5 (≈ 1.5 µM) | > 2 | > 2 | – | >2 | –
O=C1c2cc(Cl)ccc2-n2c1nc1ccc(F)cc1c2=O | 0.156 (≈ 0.519 µM) | 23.5 (≈ 78.2 µM) | 0.312 | > 50 | – | solubility [5]: 29.8 µM (≈ 8.96 µg/mL); Papp B→A at 1 h [9]: 2.1 ×10⁻⁶ cm/s; Papp A→B at 1 h [10]: 2.2 ×10⁻⁶ cm/s; remaining at 1 h, 1 µM [11]: 63%
O=C1c2cc(Cl)ccc2-n2c1nc1cc(F)ccc1c2=O | 0.5 (≈ 1.66 µM) | > 50 | 0.5 | > 50 | 0.25 (≈ 0.831 µM) | solubility [4]: 2.5 µM (≈ 0.752 µg/mL); solubility [5]: 10.3 µM (≈ 3.1 µg/mL); efflux ratio at 1 h [7]: > 1; solubility [8]: 1.1 µM (≈ 0.331 µg/mL); Papp B→A at 1 h [9]: 12.7 ×10⁻⁶ cm/s; Papp A→B at 1 h [10]: 28.5 ×10⁻⁶ cm/s; remaining at 1 h, 1 µM [11]: 91%
CCN(CCN(C)C)c1ccc2nc3n(c(=O)c2c1)-c1ccc(Cl)cc1C3=O | 16 (≈ 40.3 µM) | 32 (≈ 80.6 µM) | 16 | – | 4 (≈ 10.1 µM) | –
O=C1c2cc(OC(F)(F)F)ccc2-n2c1nc1ncccc1c2=O | 0.25 (≈ 0.75 µM) | 7.6 (≈ 22.8 µM) | 0.5 | 2.5 (≈ 7.5 µM) | – | –
O=C1C2=Nc3ncccc3CN2c2ccc(OC(F)(F)F)cc21 | 16 (≈ 50.1 µM) | 4.4 (≈ 13.8 µM) | – | – | – | –
O=C1C2=Nc3ncccc3CN2c2ccccc21 | 32 (≈ 136 µM) | 4.8 (≈ 20.4 µM) | – | – | – | –
O=C1C2=Nc3ncccc3CN2c2ccc(Cl)cc21 | 16 (≈ 59.3 µM) | > 10 | – | – | – | –
O=C1C2=Nc3ccncc3CN2c2ccc(OC(F)(F)F)cc21 | 2 (≈ 6.26 µM) | 5.2 (≈ 16.3 µM) | – | 9 (≈ 28.2 µM) | – | –
COc1ccc2c(c1)C(=O)c1nc3ccccc3c(=O)n1-2 | 1 (≈ 3.59 µM) | 5.5 (≈ 19.8 µM) | 2 | – | 0.5 (≈ 1.8 µM) | –
O=C1c2ccccc2-n2c1nc1ccc([N+](=O)[O-])cc1c2=O | 16 (≈ 54.6 µM) | 64 (≈ 218 µM) | 32 | – | 32 (≈ 109 µM) | –
O=C1c2ccc(Cl)cc2-n2c1nc1ncccc1c2=O | 1 (≈ 3.53 µM) | 7 (≈ 24.7 µM) | 2 | – | – | –
O=C1c2cc([N+](=O)[O-])ccc2-n2c1nc1ncccc1c2=O | 0.5 (≈ 1.7 µM) | < 0.2 | 4 | – | 4 (≈ 13.6 µM) | –
O=C1c2cc([N+](=O)[O-])ccc2-n2c1nc1ccccc1c2=O | 0.032 (≈ 0.109 µM) | 28 (≈ 95.5 µM) | 0.5 | 2.4 (≈ 8.18 µM) | 0.25 (≈ 0.853 µM) | solubility [4]: 5.1 µM (≈ 1.5 µg/mL); solubility [5]: 152 µM (≈ 44.5 µg/mL); solubility [8]: 64.3 µM (≈ 18.9 µg/mL); remaining at 1 h, 1 µM [11]: 33%; fraction unbound at 8 h, 10 µM [12]: 0.031
Nc1ccc2c(c1)C(=O)c1nc3ccccc3c(=O)n1-2 | 8 (≈ 30.4 µM) | – | 16 | – | – | –
O=C1c2cc(Br)ccc2-n2c1nc1ccccc1c2=O | 0.125 (≈ 0.382 µM) | 35 (≈ 107 µM) | 0.5 | > 50 | – | solubility [4]: 2.3 µM (≈ 0.752 µg/mL); solubility [5]: 92.9 µM (≈ 30.4 µg/mL); efflux ratio at 1 h [7]: > 1; solubility [8]: 2.6 µM (≈ 0.851 µg/mL); Papp B→A at 1 h [9]: 7.6 ×10⁻⁶ cm/s; Papp A→B at 1 h [10]: 23.8 ×10⁻⁶ cm/s; remaining at 1 h, 1 µM [11]: 59%
CS(=O)(=O)Nc1ccc2c(c1)C(=O)c1nc3ccccc3c(=O)n1-2 | 4 (≈ 11.7 µM) | > 8 | > 8 | – | 2 (≈ 5.86 µM) | –

— ChEMBL document CHEMBL2346548, “Design, synthesis, and structure-activity relationship studies of tryptanthrins as antitubercular agents” (J Nat Prod, 2013)
